High-throughput results deposited in PubChem BioAssay by several laboratories.
Efflux pump mplx: inhibitors of Candida efflux pumps in yeast, primary screen, S. cerevisiae, Nile Red, multiplex. 330,000 tested, 0.44% active. S. cerevisiae Candida pump triplex. inhibition, % at 10 µM;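 active = plate passing quality check with inhibition over a set limit, or well fluorescence over plate mean plus 4 SD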;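 also: Nile Red retained in pooled yeast measured as flow cytometry median fluorescence; 0% = buffer negative control and 100% = Enniatin B positive control; higher means more Nile Red kept so more efflux inhibition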
sPLA2-III inh: human group III sPLA2 inhibitors, primary screen, biochemical, QFRET, BODIPY PC-A2 liposome substrate; Group 3 secretory phospholipase A2 (Homo sapiens), Q9NZ20; QFRET BODIPY PC-A2 liposome hydrolysis, fluorescence; inhibition, % at 12.2 µM; 370,000 tested, 0.56% active; AID 743126, 2013;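 active = inhibition above mean plus 3 SD of compounds lying within the high and low control bounds, cut at about 19% in these data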;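 also: 0% = median of test compound wells and 100% = no enzyme DMSO wells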
Target sequence (Q9NZ20 whole entry, looked up): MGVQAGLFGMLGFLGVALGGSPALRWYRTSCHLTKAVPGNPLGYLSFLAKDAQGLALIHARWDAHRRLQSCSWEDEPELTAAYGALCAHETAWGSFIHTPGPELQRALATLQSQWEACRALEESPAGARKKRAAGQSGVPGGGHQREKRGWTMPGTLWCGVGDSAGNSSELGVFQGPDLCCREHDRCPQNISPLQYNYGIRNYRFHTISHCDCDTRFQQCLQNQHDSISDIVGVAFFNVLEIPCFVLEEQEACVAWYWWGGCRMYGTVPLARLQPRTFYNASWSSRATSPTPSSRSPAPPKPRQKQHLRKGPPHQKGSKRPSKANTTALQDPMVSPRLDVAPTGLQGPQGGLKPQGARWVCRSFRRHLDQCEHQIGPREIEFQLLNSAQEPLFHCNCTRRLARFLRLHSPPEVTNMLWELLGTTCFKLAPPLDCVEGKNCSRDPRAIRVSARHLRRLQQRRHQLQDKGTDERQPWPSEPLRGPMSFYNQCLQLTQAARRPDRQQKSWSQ
MT1-MMP act inh: blockers of MT1-MMP proenzyme processing, primary screen, HT1080 RFP-PRO-GFP cells, GFP/RFP fluorescence; 360,000 tested, 0.061% active; GFP/RFP ratio change, % at 20 µM; GFP/RFP ratio fluorescence, overnight; percent of plate control window, DMSO zero;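 active = GFP/RFP ratio change of at least 30% with cell ATP level not reduced by more than half and red fluorescence within 50% of control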
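Assay system: HT1080 cells carrying an RFP-PRO-GFP reporter | Dosing: Single dose of 20 µM compound, 1% DMSO final | Incubation: Cells overnight before dosing, compound overnight, 37 °C, 5% CO2 | Evaluation: GFP/RFP fluorescence ratio | Control set: DMSO and RFP-L50D-GFP cell wells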
TAG inh: inhibitors of triacylglycerol accumulation, primary screen, cell-based, uHTS, fluorescence, H9c2. H9c2 cells, Nile Red lipid (TAG) fluorescence; cells loaded with 200 µM oleic acid. inhibition, % at 12.5 µM. 230,000 tested, 0.66% active. AID 651582, 2012;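 active = pattern-corrected inhibition of lipid staining of at least 50% with the nuclear-stain viability signal not falling by more than 50%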;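 also: 0% = DMSO wells and 100% = triacsin C control wells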
Yeast cmpd fluor: flagged as fluorescent in efflux inhibitor counter-screen. shares compounds with Efflux pump mplx. S. cerevisiae AD/pABC3, compound fluorescence, flow cytometry. fluorescence ratio to DMSO, % at 10 µM. 1,700 tested, 4% active. AID 588517;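 active = fluorescence ratio to DMSO above its plate's cutoff, the plate mean ratio plus 5 SD, cut at about 210% in these data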;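 also: unstained yeast with no Nile Red so the signal is compound autofluorescence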
Mdr1 pump inh: inhibitors of Candida albicans Mdr1 efflux, confirmation, flow cytometry, singleplex, Cherry Pick1 set; shares compounds with Efflux pump mplx; S. cerevisiae AD/CaMDR1, Nile Red efflux; inhibition, % at 10 µM; 1,700 tested, 1% active; in the data active = inhibition above about 26%;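 also: 0% = DMSO vehicle and 100% = reference inhibitor; higher means more Nile Red retained so more efflux inhibition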
CaCdr2 efflux inh: inhibitors of Candida albicans Cdr2 efflux pump, confirmation, S. cerevisiae AD/CaCDR2, flow cytometry, cherry pick 1, singleplex. shares compounds with Efflux pump mplx. Nile Red retention. Nile Red retention ratio vs DMSO, % at 10 µM. 1,700 tested, 4% active. AID 588520, 2011; in the data active = Nile Red retention ratio vs DMSO above about 190%;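 also: higher ratio means more blocking of Cdr2 efflux of the dye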
Cdr1 pump inh: inhibitors of Candida albicans Cdr1 efflux pump, confirmation, S. cerevisiae AD/CaCDR1, flow cytometry, cherry pick 1, singleplex; shares compounds with Efflux pump mplx; Nile Red efflux; inhibition, % at 10 µM; 1,700 tested, 1% active;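 active = inhibition above the screen-wide mean plus twice its standard deviation, cut at about 32% in these data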
Starred values were filed as active, the others as inactive; ! = not confirmed by another sample. An excerpt weighted towards active compounds, which were near 1.3% of everything screened.

How did CC(C)N(CCn1c(SCC(=O)Nc2cccnc2Cl)nc2ccccc2c1=O)C(C)C do in these assays?
Efflux pump mplx: 0; sPLA2-III inh: -4; MT1-MMP act inh: -5; TAG inh: 32

What do the screens show for `COc1ccc(-c2nc3ccccc3c(=O)n2CCOc2ccccc2C)cc1`?
Efflux pump mplx: 0.8*; sPLA2-III inh: -2; MT1-MMP act inh: 0; Yeast cmpd fluor: 104; Mdr1 pump inh: 0; CaCdr2 efflux inh: 110; Cdr1 pump inh: 0

How did O=C(Cc1cc(=O)[nH][nH]1)N/N=C/c1cccc(Cl)c1Cl do in these assays?
Efflux pump mplx: 19*!; sPLA2-III inh: -16; MT1-MMP act inh: 1; TAG inh: 11; Yeast cmpd fluor: 92; Mdr1 pump inh: 0; CaCdr2 efflux inh: 95; Cdr1 pump inh: 0

How did Cc1cc(NC(=O)CCC(=O)N(c2cccnc2)C(C(=O)NC2CCCC2)c2ccccc2)no1 (configuration not stated) do in these assays?
Efflux pump mplx: 0; sPLA2-III inh: 1; MT1-MMP act inh: -2; TAG inh: -3; Yeast cmpd fluor: 223; Mdr1 pump inh: 3; CaCdr2 efflux inh: 109; Cdr1 pump inh: 0

Results for O=C(CSc1nc2ccccc2nc1N1CCOCC1)N1CCN(c2cccc(C(F)(F)F)c2)CC1 ?
sPLA2-III inh: -3

Results for CCOc1ccc(/C=N/NC(=O)c2ccccc2O)cc1CN1CC2CC(C1)c1cccc(=O)n1C2 (configuration not stated) ?
Efflux pump mplx: 0.8*; sPLA2-III inh: -16; MT1-MMP act inh: -3; Yeast cmpd fluor: 85; Mdr1 pump inh: 0; CaCdr2 efflux inh: 104; Cdr1 pump inh: 0

Results for O=C(Nc1ccccc1O)c1cc2cc(Br)ccc2oc1=O ?
Efflux pump mplx: 1.3*; sPLA2-III inh: 5; MT1-MMP act inh: 8; Yeast cmpd fluor: 113; Mdr1 pump inh: 1; CaCdr2 efflux inh: 117; Cdr1 pump inh: 0

What do the screens show for `C=C(C)CSc1nnc(CCCCCNC(=O)OC(C)(C)C)o1`?
Efflux pump mplx: 1.0*; sPLA2-III inh: 4; MT1-MMP act inh: 1; TAG inh: 0; Yeast cmpd fluor: 106; Mdr1 pump inh: 0; CaCdr2 efflux inh: 98; Cdr1 pump inh: 0

What do the screens show for `NC(=O)CSc1n[nH]c(=O)n1CCc1ccccc1`?
Efflux pump mplx: -1; sPLA2-III inh: 0; MT1-MMP act inh: -1

What do the screens show for `Nc1ccc2nc(-c3cccc(-c4nc5ccc(N)cc5[nH]4)c3)[nH]c2c1`?
Efflux pump mplx: 2.1*; sPLA2-III inh: 4; MT1-MMP act inh: 5; Yeast cmpd fluor: 101; Mdr1 pump inh: 0; CaCdr2 efflux inh: 119; Cdr1 pump inh: 0

What do the screens show for `O=C(COc1ccc(-c2ccccc2)cc1)NNC(=O)NC1CCCCC1`?
Efflux pump mplx: 0; sPLA2-III inh: -50; MT1-MMP act inh: 4; TAG inh: -2

Results for CCOc1cc(N2CCOCC2)c(OCC)cc1NC(=O)c1ccc(OC)cc1 ?
Efflux pump mplx: 0; sPLA2-III inh: -1; MT1-MMP act inh: 3; TAG inh: 4

How did CCCCCc1cc(=O)oc2c(C(CCN3CCCCC3)c3cc(OC)c(OC)c(OC)c3)c(OC)cc(OC)c12 (configuration not stated) do in these assays?
Efflux pump mplx: 0; sPLA2-III inh: -12; MT1-MMP act inh: -6; TAG inh: 80*

Results for C[C@@H]1CN(C(=O)c2cc(COc3cccc(C(F)(F)F)c3)on2)C[C@H](C)O1 ?
Efflux pump mplx: 0.5*; sPLA2-III inh: -3; MT1-MMP act inh: 6; TAG inh: 19; Yeast cmpd fluor: 98; Mdr1 pump inh: 0; CaCdr2 efflux inh: 105; Cdr1 pump inh: 0

How did O=C(NC(O)C(=O)c1ccc(F)cc1)c1ccc(F)cc1 (configuration not stated) do in these assays?
Efflux pump mplx: 0; sPLA2-III inh: 8; MT1-MMP act inh: 0

How did O=c1c2cc(N3CCOCC3)ccc2[nH]c(=S)n1CCCN1CCCCC1 do in these assays?
Efflux pump mplx: 0.6*; sPLA2-III inh: 2; MT1-MMP act inh: 3; Yeast cmpd fluor: 97; Mdr1 pump inh: 0; CaCdr2 efflux inh: 94; Cdr1 pump inh: 0

How did O=C(CN1C(=O)CSc2ccccc21)Nc1ccc2c(c1)OCCO2 do in these assays?
Efflux pump mplx: -1; sPLA2-III inh: 8; MT1-MMP act inh: -2

What do the screens show for `O=[N+]([O-])c1c(Nc2ccccc2)ccc2nonc12`?
Efflux pump mplx: 0; sPLA2-III inh: 7; MT1-MMP act inh: 5; TAG inh: -3

What do the screens show for `N#Cc1ccc(NC(=S)N2CCC3CC2c2cc(-c4ccc5c(c4)OCO5)ccc23)cc1` (configuration not stated)?
sPLA2-III inh: -2; MT1-MMP act inh: 0

What do the screens show for `CCOC(=O)c1c(-c2ccc(-c3ccccc3)cc2)csc1NC(=O)CNCCN(C)C`?
Efflux pump mplx: 2.6*; sPLA2-III inh: 9; MT1-MMP act inh: 5; Yeast cmpd fluor: 116; Mdr1 pump inh: 0; CaCdr2 efflux inh: 108; Cdr1 pump inh: 0

What do the screens show for `CCCC1=Nc2cc(C(=O)NCCCOCC)ccc2Sc2ccccc21`?
Efflux pump mplx: 0; sPLA2-III inh: -14; MT1-MMP act inh: 12; TAG inh: 79*

How did O=C(CSc1nc2ccccc2c(=O)n1-c1ccc(Cl)cc1)c1ccco1 do in these assays?
Efflux pump mplx: 0; sPLA2-III inh: -15; MT1-MMP act inh: 3; TAG inh: -37

How did Cn1nc([N+](=O)[O-])nc1Sc1ccc(Cl)cc1 do in these assays?
Efflux pump mplx: 0.8*; sPLA2-III inh: 14; MT1-MMP act inh: 3; Yeast cmpd fluor: 89; Mdr1 pump inh: 0; CaCdr2 efflux inh: 107; Cdr1 pump inh: 0

What do the screens show for `CCOC(=O)N1CCC(NC(=O)CN2C(=O)CCSc3ccccc32)CC1`?
Efflux pump mplx: 0; sPLA2-III inh: 0; MT1-MMP act inh: 2; TAG inh: -7; Yeast cmpd fluor: 100; Mdr1 pump inh: 0; CaCdr2 efflux inh: 90; Cdr1 pump inh: 0

Results for O=C(C[n+]1cc(-c2ccc(Cl)c(Cl)c2)n2c1CCC2)N1c2ccccc2Sc2ccccc21 ?
Efflux pump mplx: 4.3*; sPLA2-III inh: -69; MT1-MMP act inh: -12; TAG inh: -14; Yeast cmpd fluor: 105; Mdr1 pump inh: 0; CaCdr2 efflux inh: 108; Cdr1 pump inh: 0

How did CCN(CC)c1cccc(OCC(=O)N(C)CCC#N)c1 do in these assays?
Efflux pump mplx: 2.1*; sPLA2-III inh: -3; MT1-MMP act inh: 39; TAG inh: 8; Yeast cmpd fluor: 202; Mdr1 pump inh: 1; CaCdr2 efflux inh: 142; Cdr1 pump inh: 1

What do the screens show for `COc1ccc(-c2nnc(N)s2)cc1`?
Efflux pump mplx: 0; sPLA2-III inh: 9; MT1-MMP act inh: -2

What do the screens show for `CC(C)CN1CCN(C(=O)COC(=O)c2ccc(S(C)(=O)=O)c([N+](=O)[O-])c2)CC1`?
sPLA2-III inh: -1; MT1-MMP act inh: 1; TAG inh: 65*

What do the screens show for `COc1ccc(OC)c(C2CC(=O)Nc3c2c(=O)[nH]c2ncnn32)c1` (configuration not stated)?
Efflux pump mplx: 0; sPLA2-III inh: 4; MT1-MMP act inh: -2; TAG inh: 5

What do the screens show for `Cc1ccc(NC(=S)NCc2cccn2C)cc1`?
Efflux pump mplx: 1.2*; sPLA2-III inh: -6; MT1-MMP act inh: -3; Yeast cmpd fluor: 105; Mdr1 pump inh: 0; CaCdr2 efflux inh: 94; Cdr1 pump inh: 0
